The values below come from ChEMBL document CHEMBL1146584, “Renieramycin J, a highly cytotoxic tetrahydroisoquinoline alkaloid, from a marine sponge Neopetrosia sp” (J Nat Prod, 2003).

Active and inactive are the calls of the source. The calls are words filed in the database; no cut-off is given here.

The test system of one test is HeLa. In words: Cytotoxicity against human HeLa cells after 72 hrs by MTT assay. The test is classed as functional, cell-based. (Tetrazolium assays rely on reduction of a dye to a coloured formazan, in cell work by metabolically active cells.)
Test [1] has as its system 3Y1 cell line. Briefly: Induction of morphological changes in rat 3Y1 cells assessed as filopodial development. Type of test: functional, cell-based. Summed up:
(§1)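 Rat 3Y1 cells exposed to 86 nM; nucleoli (shrinkage or loss) and filopodial development inspected at 6 h.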

The next test relates to 3Y1. In words: Induction of morphological changes in rat 3Y1 cells assessed as cell death at 1.7 uM after 24 hrs. The test is classed as functional, cell-based. Summed up: (§2)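 3Y1 cells exposed to 1.7 μM; cell rounding scored at 6 h, proportion of dead cells estimated within 24 h.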
In test [2] the test system is 3Y1 cell line. Briefly: Induction of morphological changes in rat 3Y1 cells assessed as increase in dead cell number after 12 hrs by light microscopy. The test is classed as functional, cell-based. The procedure, abridged: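 3Y1 cells kept under continued exposure; cellular boundaries and dead-cell numbers inspected at 12 h and followed to day five under a light microscope.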

A short description of test [3]: Cytotoxicity against rat 3Y1 cells after 72 hrs by MTT assay. Particulars: 3Y1, 72 h. Type of test: functional, cell-based.
Test [4] can be described thus: Induction of morphological changes in rat 3Y1 cells assessed as cell death at 1.7 uM after 24 hrs.
In the next test the test system is P388. In words: Cytotoxicity against mouse P388 cells after 72 hrs by MTT assay. The test is classed as functional, cell-based. Particulars: P388, 72 h.
The subject of test [5] is 3Y1 cell line. In words: Induction of morphological changes in rat 3Y1 cells assessed as cell rounding at 1.7 uM after 6 hrs. Type of test: functional, cell-based. The procedure, abridged: as §2
Test [6] concerns 3Y1 cell line. Briefly: Induction of morphological changes in rat 3Y1 cells assessed as cell shrinkage at 86 nM after 6 hrs by phase contrast microscopy. The test is classed as functional, cell-based. Summed up:
as §1

Test [7] deals with 3Y1 cell line. In words: Induction of morphological changes in rat 3Y1 cells assessed as disappearance of nucleoli at 86 nM after 6 hrs by phase contrast microscopy. The test is classed as functional, cell-based. Summed up: as §1

As a reminder, the IC50 is the midpoint of a concentration-inhibition curve. The low end stands for greater potency in that assay, the high end for weaker potency in that assay. Consider `C/C=C(/C)C(=O)OC[C@H]1C2=C(C[C@H]3[C@H]4c5c(O)c(OC)c(C)c(O)c5[C@H](O)[C@@H]([C@H](O)N13)N4C)C(=O)C(C)=C(OC)C2=O` [RENIERAMYCIN J], for which the IC50 in the test with HeLa stood at 12.3 nM; in test [3], 5.3 nM; in the test with P388, 0.53 nM. The outcome in the test with 3Y1 cell line [1], with 3Y1, in the test with 3Y1 cell line [2], with 3Y1 cell line [5], in the test with 3Y1 cell line [6] and with 3Y1 cell line [7] was Active. Also, in [4], the Activity is reported as 90%.
